Measurements published in ChEMBL document CHEMBL1158008, “New bioactive flavonoids and stilbenes in cubé resin insecticide” (J Nat Prod, 1999).

Legend:
[1] = Inhibition of bovine NADH-ubiquinone oxidoreductase; parameters: species or system Bos taurus
Method in brief: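 Bovine heart electron transport particles (inverted inner mitochondrial membrane vesicles, 40 µg protein) preincubated with compound 5 min at 25 °C in 50 mM phosphate pH 7.4, 250 mM sucrose. NADH added (28 µM final); activity followed as A340 loss over 3 min. IC50 from three experiments.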

[2] = Cytotoxicity against mouse Hepa1clc7 cells after 72 hrs; type: functional, cell-based
Method in brief: (§1)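 Test compound added to cultured cells, 72 h incubation, then viability read by MTT (3-(4,5-dimethylthiazol-2-yl)-2,5-diphenyltetrazolium bromide) reduction. IC50 derived from eight replicates per assay.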

MCF7 = experiment: Cytotoxicity against human MCF7 cells after 72 hrs; type: functional, cell-based; settings: MCF7, 72 h; method in brief: as §1

| SMILES | IC50 [1] [µM] | IC50 [2] [µM] | IC50 (MCF7) [µM] |
| --- | --- | --- | --- |
| COc1ccc([C@@H]2CC(=O)c3c(O)c(CC=C(C)C)c4c(c3O2)C=CC(C)(C)O4)cc1O | 2 | 3.9 | 6.9 |
| COc1ccc([C@@H]2CC(=O)c3c(O)c(CC=C(C)C)c4c(c3O2)C=CC(C)(C)O4)cc1OC | 2.1 | 8.5 | 6.6 |
| COc1cc(/C=C/C(=O)c2ccc3c(c2O)C=CC(C)(C)O3)ccc1O | 4.8 | 5.9 | 10 |
| COc1cc([C@@H]2CC(=O)c3c(O)c(CC=C(C)C)c4c(c3O2)C=CC(C)(C)O4)ccc1O | 0.68 | 3.5 | 3 |
| COc1ccc([C@@H]2CC(=O)c3cc(CC=C(C)C)c4c(c3O2)C=CC(C)(C)O4)cc1OC | 2.6 | 5.1 | 5.7 |
| COc1cc(OC)c(-c2coc3c4c(ccc3c2=O)OC(C)(C)[C@@H](O)[C@H]4O)cc1OC (relative stereo) | > 30 | > 30 | > 30 |

Second part, led by results:

| IC50 [1] [µM] | SMILES | IC50 [2] [µM] | IC50 (MCF7) [µM] |
| --- | --- | --- | --- |
| 4.9 | CC1(C)C=Cc2c(ccc(C(=O)/C=C/c3ccc(O)cc3)c2O)O1 | 10 | 27 |
| 4.9 | COc1cc(/C=C/c2ccc3c(c2)OC(C)(C)C=C3)cc(OC)c1OC | 7 | 24 |
| 5.3 | COc1cc(/C=C/c2ccc(O)cc2)cc2c1C=CC(C)(C)O2 | 8.5 | > 30 |
| 8.1 | COc1cc(/C=C/c2cc(OC)c3c(c2)OC(C)(C)C=C3)ccc1O | 13 | > 30 |
| 35 | O=c1c(-c2ccc(O)cc2)coc2cc(O)cc(O)c12 [GENISTEIN] | 11 | > 30 |
| 26 | Oc1ccc(/C=C/c2cc(O)cc(O)c2)cc1 [RESVERATROL] | 11 | > 30 |
